From PubChem
Hep lipid drop = inhibitors of hepatocyte lipid droplet formation, primary screen, imaging, high-throughput imaging, BODIPY stain | AML12 mouse hepatocytes, oleate lipid droplets | inhibition, % at 6.5 µM | hit rate 0.4% among 240,000;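 active = lipid droplet intensity inhibited by at least 50%, with more than 500 cells counted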
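Material – AML12 mouse liver cells · Also added – oleate loading, 100 µM · Compound dosing – 6.5 µM single-point dosing · Times – overnight treatment with compound plus oleate · Measured by – fluorescence imaging, 20x objective, two fields per well · Read-out – percent inhibition of filter-corrected integrated lipid droplet intensity per well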
NPR2 activator = human GC-B receptor activators, primary screen, HEK293 GC-B cells, cGMP TR-FRET, EC30 CNP; AID 1920062, 2024; hit rate 0.11% among 370,000; 0% at EC30 CNP, 100% saturating CNP; activation, % at 10 µM;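 active = activation at 10 µM reaching about 35% in either raw or pattern-adjusted values, limit read from the data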
Target sequence (P20594 whole entry, looked up): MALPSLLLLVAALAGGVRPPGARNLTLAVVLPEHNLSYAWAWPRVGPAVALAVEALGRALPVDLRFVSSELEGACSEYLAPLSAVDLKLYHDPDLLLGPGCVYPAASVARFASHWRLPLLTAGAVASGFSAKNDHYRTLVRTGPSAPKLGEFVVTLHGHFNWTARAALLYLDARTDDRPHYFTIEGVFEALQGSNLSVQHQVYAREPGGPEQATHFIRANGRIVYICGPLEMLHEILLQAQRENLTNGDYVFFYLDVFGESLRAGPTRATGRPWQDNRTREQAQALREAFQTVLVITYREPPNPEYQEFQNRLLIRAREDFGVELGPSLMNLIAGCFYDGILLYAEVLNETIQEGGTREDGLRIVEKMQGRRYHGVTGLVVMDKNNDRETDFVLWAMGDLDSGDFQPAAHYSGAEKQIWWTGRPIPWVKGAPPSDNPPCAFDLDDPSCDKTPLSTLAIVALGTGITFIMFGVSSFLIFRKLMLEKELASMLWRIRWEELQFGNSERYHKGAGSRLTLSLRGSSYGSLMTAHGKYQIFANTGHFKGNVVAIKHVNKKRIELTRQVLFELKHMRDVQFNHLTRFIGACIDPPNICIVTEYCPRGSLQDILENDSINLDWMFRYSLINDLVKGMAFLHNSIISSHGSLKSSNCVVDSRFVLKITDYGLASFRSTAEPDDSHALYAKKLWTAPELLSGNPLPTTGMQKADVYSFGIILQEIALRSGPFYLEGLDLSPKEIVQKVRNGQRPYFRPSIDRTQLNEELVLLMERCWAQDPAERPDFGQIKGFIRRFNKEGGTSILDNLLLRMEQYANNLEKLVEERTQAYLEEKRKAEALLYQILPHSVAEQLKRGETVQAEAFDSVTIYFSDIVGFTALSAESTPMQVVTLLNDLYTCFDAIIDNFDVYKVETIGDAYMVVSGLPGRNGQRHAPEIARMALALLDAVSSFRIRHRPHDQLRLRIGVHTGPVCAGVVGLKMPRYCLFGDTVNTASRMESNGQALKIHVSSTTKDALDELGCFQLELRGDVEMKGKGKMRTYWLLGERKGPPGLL
JMJD2C inh = inhibitors of GASC-1 histone demethylase, primary screen, biochemical, fluorescence, DELFIA europium; Lysine-specific demethylase 4C (Homo sapiens), Q9H3R0; GST-JMJD2C(1-420) H3K9me3 demethylation; inhibition, % at 2.35 µM; hit rate 0.069% among 330,000;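 active = more than half of a compound's replicate wells show inhibition beyond 50%, single wells judged on their own value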;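 also: signal counts dimethyl H3K9 product captured on neutravidin plate; 0% = median of DMSO wells and 100% = 0.3 times that DMSO median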
aDG glyco act = activators of alpha-DG glycosylation, primary screen, uHTS, Pro5-aDG cells, AlphaScreen; alpha-DG glycosylation AlphaScreen (IIH6); 0% Pro5, 100% B10-LARGE cell signal; activation, % at 10 µM; hit rate 0.22% among 360,000; AID 624168, 2012;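 active = activation of at least 8% versus controls, or a plate z-score of at least 8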;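 also: Pro5 are CHO cells carrying HIG-tagged alpha-DG that lacks glycosylation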
GC-A act = GC-A stimulated cGMP production enhancers – HEK293 GC-A cells, cGMP TR-FRET, EC30 ANP, primary screen; Atrial natriuretic peptide receptor 1 (Homo sapiens), P16066; hit rate 0.14% among 370,000; 0% at EC30 ANP, 100% saturating ANP; activation, % at 10 µM; AID 1671463, 2021; in the data active = activation above about 40%
GRIN3A LBD mod = binders of NR3A ligand-binding domain, primary screen, biophysical, differential scanning fluorimetry, uHTS; Glutamate receptor ionotropic, NMDA 3A (GRIN3A) ligand-binding domain; NR3A LBD differential scanning fluorimetry, Tm shift; 0% = protein alone, 100% = glycine-bound protein; Tm shift relative to glycine control, % at 25 µM; hit rate 2.5% among 340,000;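 active = melting temperature shift of at least 10% of the positive control shift, at one fixed dose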
Hep lipid conf = hepatocyte lipid droplet accumulation inhibitors, confirmation, imaging, AML12 mouse hepatocytes, single concentration, high-content; hit rate 65% among 870; BODIPY lipid droplet imaging; droplets induced with 100 µM oleic acid; AID 463183, 2010; shares compounds with Hep lipid drop; inhibition, % at 5.2 µM;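 active = inhibition of lipid droplet metric at least 50%, with more than 300 cells in each of four replicates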;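 also: plate controls were DMSO with oleic acid for no effect and 5 µM Triacsin-C for full effect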
AML12 cytotox = AML12 hepatocyte cytotoxicity, counter-screen for hepatic lipid droplet formation project, imaging, DAPI nuclear morphology imaging. shares compounds with Hep lipid drop. AML12 mouse hepatocytes; hits give high values; cells fed 100 µM oleate overnight. z-score at 5 µM. hit rate 3% among 870. AID 463200, 2010; in the data active = z-score above about 6.3;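 also: compound exposure lasted overnight at 37 °C before fixation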
AML12 tox ATP = AML12 hepatocyte cytotoxicity, confirmation, cytotoxicity control for hepatic lipid droplet formation project, cell-based, single concentration. shares compounds with Hep lipid drop. cytotoxicity, % at 50 µM. AML12 mouse hepatocyte viability, ATP luminescence; cells loaded with 100 µM oleic acid. 530 tested, under 10 active. AID 463219, 2010;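 active = cytotoxicity above 50% in each of four replicates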;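 also: compound exposure lasted overnight at 37 °C before the ATP read; 0% = DMSO-treated cells and 100% = wells with no cells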
The depositor's hits bear a star; ? = inconclusive; · = no result given. In the library only some 3% were active in any assay of this set; here they are far more common.

SMILES	Hep lipid drop	NPR2 activator	JMJD2C inh	aDG glyco act	GC-A act	GRIN3A LBD mod	Hep lipid conf	AML12 cytotox	others
O=c1[nH]cc(S(=O)(=O)NCc2ccccc2)c(=O)[nH]1	-8	3	0	0	6	0	·	·
COC(=O)CNC(=O)Cc1c(C)n(C(=O)c2ccc(Cl)cc2)c2ccc(OC)cc12	-7	1	?	0	-5	5	·	·
COC(=O)[C@@]12CCCCC=C1N(CCc1ccc(Cl)cc1)C(=O)[C@H]2CC(=O)NCCc1ccccc1OC	·	1	·	·	1	·	·	·
CCCOc1ccc(-c2csc(NC(=O)CN3C(=O)CCC3=O)n2)cc1	95*	-1	5	0	4	36*	109*	-0.43
CCC(C)NS(=O)(=O)c1ccc2[nH]c(=O)oc2c1 (stereo unspecified)	·	-1	·	·	1	·	·	·
CC(C)C[C@@H]1COc2cc(Br)ccc2S(=O)(=O)N1Cc1cn(CCC2OCCO2)nn1	·	3	·	·	-1	·	·	·
O=C(NCc1ccc(C(=O)O)cc1)OCc1ccccc1	63*	2	51	0	-3	2	15	0.0019
COc1ccccc1/C=C/C(=O)OCC(=O)c1cc(C)n(C)c1C	·	-1	-1	0	1	0	·	·
O=C1[C@@H](C2CC2)[C@@H]2c3ccccc3C=NN2[C@@H]2c3ccccc3C=NN12	·	-6	·	·	0	·	·	·
CN(Cc1ccc(Cl)c(Cl)c1)C(=O)c1ccccc1SCC(=O)N1CCCC1	·	-1	·	0	-8	-2	·	·
O=C(c1nn2c(C(F)(F)F)cc(-c3cccs3)nc2c1Cl)N1CCCc2ccccc21	53*	-2	2	0	2	-1	26	1.4
COCCCNCCCCOc1ccc(Br)cc1C	-2	-7	-5	4	-2	-5	·	·
CCc1cc(SC#N)cc(CC)c1NC(=O)CCl	81*	0	-3	0	7	0	79*	1.8	AML12 tox ATP=9
Nc1nc(-c2ccccc2)c(N=Nc2ccccc2Cl)s1	104*	-13	-4	-1	-6	3	114*	-0.57	AML12 tox ATP=32
CC1Cc2ccccc2N1C(=O)COC(=O)c1ccc(O)cc1 (stereo unspecified)	11	-1	1	0	3	0	·	·
CC1(C)Oc2ccc3ccc(=O)oc3c2/C(=C/Nc2cccc(O)c2)C1=O	-3	-4	-1	-1	-2	0	·	·
CN(CC(=O)Nc1cccc(F)c1)C(=O)c1cccc2ccccc12	·	-5	4	0	0	-2	·	·
Nc1nc(-c2ccc(Cl)cc2)c(N=Nc2ccc(S(=O)(=O)N3CCOCC3)cc2)s1	65*	4	-1	-1	5	17*	33	0.73
CCOC(=O)[C@@]12CCCC3=C1N(CCC3)C(=O)[C@H]2CC(=O)N1CCCCC1	·	8	·	·	2	·	·	·
Cc1cc(C)cc(NC(=O)CSc2nc3ccccc3nc2N2CCCC2)c1	70*	-6	2	0	-6	-7	107*	-0.28	AML12 tox ATP=17
O=[N+]([O-])c1sccc1CS(=O)(=O)c1ccccc1	71*	1	6	0	2	0	29	-0.14
Cc1nc(NC(=O)C2CC2)sc1C(=O)N(C)C	70*	4	-19	0	7	5	-17	-0.32
Cc1cc(N2CCOCC2)n2nc(C)c(-c3ccc(Cl)cc3)c2n1	98*	1	-5	0	1	-2	110*	0.25	AML12 tox ATP=11
CC(C)(C)c1ccc(C(=O)NCCNC(=O)c2ccco2)cc1	-15	-3	-4	0	-1	-1	·	·
COC(=O)c1ccc(NC(=O)CSc2ccccc2)cc1	14	1	0	0	2	-10	·	·
SMILES	Hep lipid drop	NPR2 activator	JMJD2C inh	aDG glyco act	GC-A act	GRIN3A LBD mod	Hep lipid conf	AML12 cytotox	others
CCOc1ccc(NC(=O)CSc2nc3ccccc3nc2N2CCCC2)cc1	81*	-2	2	0	-1	1	106*	-1	AML12 tox ATP=13
CCCCNC(=O)C1CCN(C(=O)Nc2ccc(C)cc2)CC1	62*	7	-5	0	1	1	57*	0.85
Cc1cc(C)c(S(=O)(=O)N2CCOC2CNC(=O)C(=O)NCCc2c[nH]c3ccccc23)c(C)c1 (stereo unspecified)	76*	3	-3	2	-1	-7	77*	-1	AML12 tox ATP=10
CCOc1ccc(CN(C)C(=O)CNC(=O)c2ccc(Br)o2)cc1OC	80*	-2	-3	0	1	1	85*	0.71	AML12 tox ATP=13
CCN1CCN(c2cc(C)c3cc(NC(=O)CCC(=O)Nc4ccc(OC)cc4OC)ccc3n2)CC1	89*	-3	-2	0	2	0	94*	0.97	AML12 tox ATP=16
COc1ccc(-n2c(COc3ccc(Cl)cc3)nnc2SCC(=O)Nc2ccc3c(c2)OCO3)cc1	·	-3	·	·	-11	·	·	·
Cc1nc2ccc(NC(=O)c3ccc(Br)o3)cc2s1	2	-5	0	0	-9	-24	·	·
Cc1cccc(-c2nnc(SCC(=O)Nc3cccc4ccccc34)n2Cc2ccco2)c1	·	-9	·	·	-6	·	·	·
Cc1cccc(N(Cc2cc(=O)[nH]c3ccccc23)C(=O)CCl)c1	55*	1	9	0	-18	7	80*	0.32
O=C(O)c1cc(S(=O)(=O)NCC2COc3ccccc3O2)ccc1Cl (stereo unspecified)	·	-2	-9	0	1	0	·	·
